# In ChEMBL document CHEMBL4706761, “Design and Implementation of Synthetic RNA Binders for the Inhibition of miR-21 Biogenesis” (ACS Med Chem Lett, 2021):
# Key:
# microRNA 21 [1] = test: Binding affinity to 5'-FAM/3'-DAB-labeled UGUCGGGUAGCUUAUCAGACUGAUGUUGACUGUUGAAUCUCAUGGCAACACCAGUCGAUGGGCUGUCUGACA pre-miRNA-21 (unknown origin) assessed as dissociation constant incubated for overnight by fluorescence based assay; format: nucleic-acid assay
# microRNA 21 [2] = test: Binding affinity to 5'-FAM/3'-DAB-labeled UGUCGGGUAGCUUAUCAGACUGAUGUUGACUGUUGAAUCUCAUGGCAACACCAGUCGAUGGGCUGUCUGACA pre-miRNA-21 (unknown origin) assessed as dissociation constant incubated for overnight in presence of Saccharomyces cerevisiae tRNA by fluorescence based assay; format: nucleic-acid assay
# microRNA 21 [3] = test: (§1) Selectivity index, ratio of Kd for 5'-FAM/3'-DAB-labeled UGUCGGGUAGCUUAUCAGACUGAUGUUGACUGUUGAAUCUCAUGGCAACACCAGUCGAUGGGCUGUCUGACA pre-miRNA-21 (unknown origin) in presence of tRNA to Kd for 5'-FAM/3'-DAB-labeled UGUCGGGUAGCUUAUCAGACUGAUGUUGACUGUUGAAUCUCAUGGCAACACCAGUCGAUGGGCUGUCUGACA pre-miRNA-21 (unknown origin); format: nucleic-acid assay
# microRNA 21 [4] = test: Binding affinity to 5'-FAM/3'-DAB-labeled UGUCGGGUAGCUUAUCAGACUGAUGUUGACUGUUGAAUCUCAUGGCAACACCAGUCGAUGGGCUGUCUGACA pre-miRNA-21 (unknown origin) assessed as dissociation constant incubated for overnight in presence of double stranded 15-mer 5'-CGTTTTTATTTTTGC-3' DNA by fluorescence based assay; format: nucleic-acid assay
# microRNA 21 [5] = test: as §1, with “double stranded 15-mer 5'-CGTTTTTATTTTTGC-3' DNA” for “tRNA”; format: nucleic-acid assay
# microRNA 21 [6] = test: Inhibition of 5'-FAM/3'-DAB-labeled UGUCGGGUAGCUUAUCAGACUGAUGUUGACUGUUGAAUCUCAUGGCAACACCAGUCGAUGGGCUGUCUGACA pre-miRNA-21 (unknown origin) biogenesis incubated for 30 mins in presence of human recombinant dicer by FRET based assay; format: nucleic-acid assay
# In short: (§2)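 FRET cleavage assay on a 72-mer pre-miR-21 carrying 5′-fluorescein and 3′-dabcyl. Substrate is processed by recombinant Dicer, E. coli RNase III or MCF7 cell lysate across a range of ligand concentrations. Cleavage raises fluorescence. IC50 from duplicates over three independent experiments.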
# microRNA 21 [7] = test: Binding affinity to 5'-FAM/3'-DAB-labeled UGUCGGGUAGCUUAUCAGACUGAUGUUGACUGUUGAAUCUCAUGGCAACACCAGUCGAUGGGCUGUCUGACA pre-miRNA-21 (unknown origin) assessed as pre-miRNA-21-compound complex formation by measuring Gibbs free energy; format: nucleic-acid assay
# In short: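 ΔG°T obtained from the fluorescence binding assay on 5′-FAM-pre-miR-21, run at several temperatures (278–308 K). Enthalpic (ΔH°) and entropic (−TΔS°) contributions are derived from these values.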
# microRNA 21 [8] = test: Inhibition of 5'-FAM/3'-DAB-labeled UGUCGGGUAGCUUAUCAGACUGAUGUUGACUGUUGAAUCUCAUGGCAACACCAGUCGAUGGGCUGUCUGACA pre-miRNA-21 (unknown origin) biogenesis preincubated for 30 mins followed by Escherichia coli RNase III addition and measured after 1 hr by fluorescence based assay; format: nucleic-acid assay; in short: as §2
# microRNA 21 [9] = test: Inhibition of 5'-FAM/3'-DAB-labeled UGUCGGGUAGCUUAUCAGACUGAUGUUGACUGUUGAAUCUCAUGGCAACACCAGUCGAUGGGCUGUCUGACA pre-miRNA-21 (unknown origin) biogenesis preincubated for 30 mins followed by MCF7 cell lysate addition and measured after 1 hr by fluorescence based assay; in short: as §2
Kd (microRNA 21 [1]),Kd (microRNA 21 [2]),Ratio (microRNA 21 [3]),Kd (microRNA 21 [4]),Ratio (microRNA 21 [5]),IC50 (microRNA 21 [6]),deltaG (microRNA 21 [7]),IC50 (microRNA 21 [8]),IC50 (microRNA 21 [9]),Structure (SMILES)
50.3 nM,50.4 nM,1,80.9 nM,1.6,< 5000 nM,-9.92 kcal/mol,,,CC(=O)Nc1nc(-c2cccc(NC(=O)CCC(=O)N[C@@H](Cc3cn(C[C@H]4O[C@@H](O[C@@H]5[C@@H](O)[C@H](N)C[C@H](N)[C@H]5O[C@H]5O[C@H](CN)[C@@H](O)[C@H](O)[C@H]5N)[C@H](O)[C@@H]4O[C@H]4O[C@@H](CN)[C@@H](O)[C@H](O)[C@H]4N)nn3)C(=O)N[C@@H](Cc3c[nH]cn3)C(N)=O)c2)cs1
162 nM,168 nM,1,274 nM,1.7,< 5000 nM,,,,Cc1ccc(C(=O)Nc2nc(-c3cccc(NC(=O)CCC(=O)N[C@@H](Cc4cn(C[C@H]5O[C@@H](O[C@@H]6[C@@H](O)[C@H](N)C[C@H](N)[C@H]6O[C@H]6O[C@H](CN)[C@@H](O)[C@H](O)[C@H]6N)[C@H](O)[C@@H]5O[C@H]5O[C@@H](CN)[C@@H](O)[C@H](O)[C@H]5N)nn4)C(=O)N[C@@H](Cc4c[nH]cn4)C(N)=O)c3)cs2)cc1
128 nM,134 nM,1,171 nM,1.3,< 5000 nM,,1260 nM,3100 nM,NC[C@@H]1O[C@H](O[C@H]2[C@@H](O)[C@H](O[C@@H]3[C@@H](O)[C@H](N)C[C@H](N)[C@H]3O[C@H]3O[C@H](CN)[C@@H](O)[C@H](O)[C@H]3N)O[C@@H]2Cn2cc(CCC(=O)Nc3cccc(-c4csc(NC(=O)[C@@H](N)Cc5c[nH]cn5)n4)c3)nn2)[C@H](N)[C@@H](O)[C@@H]1O
133 nM,151 nM,1.1,187 nM,1.4,,,,,CC(=O)Nc1nc(-c2cccc(NC(=O)CCC(=O)N[C@@H](Cc3cn(C[C@H]4O[C@@H](O[C@@H]5[C@@H](O)[C@H](N)C[C@H](N)[C@H]5O[C@H]5O[C@H](CN)[C@@H](O)[C@H](O)[C@H]5N)[C@H](O)[C@@H]4O[C@H]4O[C@@H](CN)[C@@H](O)[C@H](O)[C@H]4N)nn3)C(=O)N[C@@H](C)C(N)=O)c2)cs1
128 nM,170 nM,1.3,261 nM,2,< 5000 nM,,,,Cc1ccc(C(=O)Nc2nc(-c3cccc(NC(=O)CCC(=O)N[C@@H](Cc4cn(C[C@H]5O[C@@H](O[C@@H]6[C@@H](O)[C@H](N)C[C@H](N)[C@H]6O[C@H]6O[C@H](CN)[C@@H](O)[C@H](O)[C@H]6N)[C@H](O)[C@@H]5O[C@H]5O[C@@H](CN)[C@@H](O)[C@H](O)[C@H]5N)nn4)C(=O)N[C@@H](C)C(N)=O)c3)cs2)cc1
50.7 nM,51 nM,1,95.7 nM,1.9,< 5000 nM,-9.92 kcal/mol,,,CC(=O)Nc1nc(-c2cccc(NC(=O)CCC(=O)N[C@@H](Cc3cn(C[C@H]4O[C@@H](O[C@@H]5[C@@H](O)[C@H](N)C[C@H](N)[C@H]5O[C@H]5O[C@H](CN)[C@@H](O)[C@H](O)[C@H]5N)[C@H](O)[C@@H]4O[C@H]4O[C@@H](CN)[C@@H](O)[C@H](O)[C@H]4N)nn3)C(=O)N[C@@H](CCCCN)C(N)=O)c2)cs1
348 nM,405 nM,1.2,877 nM,2.5,,,,,Cc1ccc(C(=O)Nc2nc(-c3cccc(NC(=O)CCC(=O)N[C@@H](Cc4cn(C[C@H]5O[C@@H](O[C@@H]6[C@@H](O)[C@H](N)C[C@H](N)[C@H]6O[C@H]6O[C@H](CN)[C@@H](O)[C@H](O)[C@H]6N)[C@H](O)[C@@H]5O[C@H]5O[C@@H](CN)[C@@H](O)[C@H](O)[C@H]5N)nn4)C(=O)N[C@@H](CCCCN)C(N)=O)c3)cs2)cc1
1390 nM,1420 nM,1,1950 nM,1.4,,,,,NC[C@@H]1O[C@H](O[C@H]2[C@@H](O)[C@H](O[C@@H]3[C@@H](O)[C@H](N)C[C@H](N)[C@H]3O[C@H]3O[C@H](CN)[C@@H](O)[C@H](O)[C@H]3N)O[C@@H]2CO)[C@H](N)[C@@H](O)[C@@H]1O [FRAMYCETIN]
641 nM,807 nM,1.3,1460 nM,2.3,,,,,C[C@H](NC(=O)[C@H](Cc1cn(C[C@H]2O[C@@H](O[C@@H]3[C@@H](O)[C@H](N)C[C@H](N)[C@H]3O[C@H]3O[C@H](CN)[C@@H](O)[C@H](O)[C@H]3N)[C@H](O)[C@@H]2O[C@H]2O[C@@H](CN)[C@@H](O)[C@H](O)[C@H]2N)nn1)NC(=O)CCC(=O)NCCn1ccc(=O)[nH]c1=O)C(N)=O
